# Results from different studies.
# Each line is one published result; the experiments were not run side by side.
# RPS6KA4 C-terminal kinase domain: Ribosomal protein S6 kinase alpha-4, C-terminal kinase domain (RPS6KA4, Homo sapiens, UniProt O75676)
# RPS6KA4: Ribosomal protein S6 kinase alpha-4 (RPS6KA4, Homo sapiens, UniProt O75676)
Compound,target,observed,mode,method,tested at,measurement,value
Nc1ncc(-c2nc(N3CCOCC3)nc(N3CCOCC3)n2)c(C(F)F)n1,RPS6KA4 C-terminal kinase domain,binding,,competition with immobilised ligand,10 µM,remaining binding,63%
CC(C)(C)c1cc(C=C(C#N)C#N)cc(Br)c1O,RPS6KA4,enzyme activity,inhibitor,,0.5 µM,remaining activity,90.9%
Cn1cncc1[C@](O)(COc1ccc(C#N)cc1-c1ccc(OC(F)(F)F)cc1)c1ccc(C#N)cc1,RPS6KA4 C-terminal kinase domain,cell-free assay,,competition with immobilised ligand,1 µM,remaining binding,76%
O=c1[nH]c2ccccc2n1C1CCN(Cc2ccc(-c3[nH]c4cc5ncnc5cc4nc3-c3ccccc3)cc2)CC1,RPS6KA4,cell-free assay,,,0.5 µM,remaining signal,98.8%
Cn1cc(-c2cccc(N3CCc4c(sc5c4CC(C)(C)C5)C3=O)c2CO)cc(Nc2ccncn2)c1=O,RPS6KA4,enzyme activity,inhibitor,,1 µM,inhibition,3%
Cc1nn(C)cc1-c1nc2c(N3CCN(Cc4ccc(Cl)cc4)CC3)c(Cl)cnc2[nH]1,"Ribosomal protein S6 kinase alpha-4, N-terminal kinase domain (RPS6KA4, Homo sapiens, UniProt O75676)",binding,,competition with immobilised ligand,1 µM,remaining binding,62%
Cn1cc(-c2cc(F)cc(N3CCn4c(cc5c4CCCC5)C3=O)c2CO)cc(Nc2ccc(N3CCN(C4COC4)CC3)cn2)c1=O,RPS6KA4,enzyme activity,inhibitor,,0.1 µM,inhibition,15%
N#CC1(c2ccccn2)CCN(Cc2cc(C(=O)O)c(=O)n3ccccc23)CC1,RPS6KA4 C-terminal kinase domain,cell-free assay,,competition with immobilised ligand,1 µM,remaining binding,65%
